Hits are enriched below; roughly 9.2% of the tested compounds scored in any of these assays.
Lmaj promast: Leishmania major promastigote growth inhibition | Leishmania major promastigotes, resazurin fluorescence viability | inhibition, % at 10 µM | actives 9% (n = 200,000); in the data active = inhibition above about 50%;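 note: promastigotes grown with compound for 44 hours at 28 °C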
PTEN del growth: PTEN-deleted cell growth suppression; HCT116 PTEN-null viability, CellTiter-Glo, 60 h; stronger effect = lower value; viability, % at 10 µM; actives 1.2% (n = 140,000); AID 827;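 active = viability at or below a set limit, 4 SD under the median of all tested compounds, cut at about 3.7% in these data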;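 note: PTEN knockout HCT116 line with beta catenin targeted HCT116 as companion control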
Autophagy mod: alters autophagy in cells; MEF GFP-LC3 puncta imaging; test concentration mostly 10 µM; calls only at 10 µM (by protocol); actives 0.98% (n = 190,000); AID 463193;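 active = percentage of spot-positive cells more than 3 SD above its plate mean, without a fluorescence outlier flag or 80% toxicity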;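 note: spot-positive cell cutoff set from DMSO-treated cells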
Dynein cargo inh: dynein cargo transport inhibition; 3617.4 mouse cells, GR-EGFP nuclear translocation imaging; test concentration mostly 20 µM; stimulated with dexamethasone, 1 µM; stronger effect = lower value; z-score, hits read low; actives 0.47% (n = 220,000);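 active = plate z-score of nuclear minus cytoplasmic receptor signal below a set negative limit, without overly bright fluorescence or cell loss, cut at about -3.5 in these data, passing the limit was not always enough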;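 note: z-score of nuclear minus cytoplasmic ring GR-EGFP intensity difference per well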
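Also added – dexamethasone, 1.0 µM final · Buffer or medium – tet-free, stripped-serum medium · Schedule – induction 48 h, compound 1 h, agonist 30 min · Detection – formaldehyde fixation, Hoechst nuclear stain, 10x automated fluorescence imaging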
bCat KO growth: beta-catenin-lacking colon tumor cell growth suppression | actives 1.5% (n = 140,000) | viability, % at 10 µM | AID 818 | HCT116 beta-catenin knockout viability, CellTiter-Glo, 60 h; stronger effect = lower value;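 active = viability at or under a set limit, the compound median less 4 SD, cut at about 6% in these data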;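 note: 0% = Hyamine 1622 control at 20 µM and 100% = untreated cell control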
* marks the source's active call; other numbers are inactive results; i = inactive; . = no result given; + = active, no number.

SMILES	Lmaj promast	PTEN del growth	Autophagy mod	Dynein cargo inh	bCat KO growth
CC1CCN(C(=O)COC(=O)c2cc(Cl)cc(Cl)c2N)CC1	2.9	99.8	i	0.326	94.1
O=C1ON=C(c2ccccc2)/C1=C/c1cccnc1	-1.6	.	i	-0.00838	.
COc1cc2nc(CN(C)Cc3ccc(C(C)(C)C)cc3)[nH]c(=O)c2cc1OC	16.9	.	i	3.13	.
CCOC(=O)C1CCN(CCC(=O)Nc2ccc(Cl)cc2)CC1	91.0*	92.8	i	-0.141	93.7
CCOC(=O)C1(Cc2cccc(F)c2)CCN(Cc2cnn(CC)c2C)CC1	69.1*	.	i	-0.709	.
COc1ccc(Cl)cc1NC(=S)NCCN1CCOCC1	-2.1	.	i	0.266	.
CC(C)(C)c1ccc(NC(=O)Cn2cnc3cc([N+](=O)[O-])ccc3c2=O)cc1	9.5	.	+	0.332	.
COc1cccc(-c2ccc(C#N)c(SCC(=O)NCCc3cccc(Cl)c3)n2)c1	-1.1	73.4	i	3.29	71.3
CCSC1=NC2(CCCCC2)Nc2sc3c(c21)CCCC3	100.2*	84.2	i	-0.806	82.2
O=C(CNCc1cccs1)Nc1ccc(N2CCCCCC2)cc1	50.9*	.	i	0.962	.
O=C(Nc1nc2ccccc2n1CCN1CCOCC1)c1ccc(COc2ccccc2Br)o1	54.6*	.	i	1.75	.
CC(=O)c1ccccc1NCC(=O)Nc1ccc(C)cc1	14.3	.	i	1.39	.
O=C(c1cccc(Br)c1)N1CCN(c2cnn(-c3ccccc3)c(=O)c2Cl)CC1	84.1*	.	i	1.92	.
O=C(CN1CCOCC1)Nc1ccc2c(c1)OCCO2	.	.	.	-0.83	.
CCOc1cccc2cc(C(=O)N3CCN(C/C=C/c4ccccc4)CC3)c(=O)oc12	96.0*	82.9	i	-0.548	89.8
Cc1cc(C)cc(OCCCCCNCCO)c1	51.6*	89.8	i	-0.0236	77.4
COc1ccc(C(=O)Nc2cccc(OC)c2)cc1	-3.5	82.9	i	-0.206	81.1
CC1CCCCN1CCCNC(=O)c1ccc2c(=O)n(CCc3ccccc3)c(=O)[nH]c2c1 (stereo not drawn)	23.7	81.8	i	-0.839	76.0
CC(C)(C)C(=O)NCCN1C(=O)S/C(=C\c2ccc([N+](=O)[O-])cc2)C1=O	56.8*	70.6	i	-0.454	63.9
COc1ccccc1CNc1cc(-c2ccccc2)ccc1OC	36.1	87.9	i	-0.0256	77.9
Clc1ccc(N2CCN(c3nc4nonc4nc3N3CCSCC3)CC2)nc1	30.3	.	i	-0.419	.
COc1ccccc1OCc1ccc(C(=O)NC(C)(C)C)o1	3.1	92.9	i	-1.55	92.3
COc1ccc(-c2cc(C(F)F)n3ncc(C(=O)N4CCSCC4)c3n2)cc1	48.1	83.5	i	2.32	77.8
O=S(=O)(Cc1ccccc1)N1CCN(Cc2ccc3c(c2)OCO3)CC1	91.6*	95.1	i	0.267	89.4
CCCNC(=O)CSc1nnc(-c2ccccc2Br)n1-c1cccc(C(F)(F)F)c1	79.4*	89.3	i	2.61	79.5
SMILES	Lmaj promast	PTEN del growth	Autophagy mod	Dynein cargo inh	bCat KO growth
COc1ccc(-c2nc(C#N)c(NCc3cccnc3)o2)cc1OC	95.6*	110.2	i	0.238	98.6
NNC(=S)NCc1ccccc1	.	.	.	-0.469	.
Cc1cccc(C)c1OCC(=O)N/N=C/c1ccc2c(c1)OCO2	-3.5	29.7	i	-0.254	19.9
O=C(Nc1ccc(Cl)cc1)N1CCSc2ccccc21	90.3*	101.2	i	0.771	100.2
O=C(/C=C/c1ccccc1)N1CCC(Cc2ccccc2)CC1	-3.8	97.7	i	0.599	96.1
COc1cc(C(=O)ON=C2C(C)=CC(=O)C=C2C)cc(OC)c1OC	74.1*	84.7	i	-1.16	77.4
COC(=O)c1cc2c(ccn2-c2ccc(F)cc2)n1CC(C)C	98.4*	63.9	i	0.421	60.1
CCN=c1scc(-c2cccs2)n1/N=C/c1cc(OC)ccc1O	75.3*	16.2	i	0.592	15.3
Cc1c(Br)c([N+](=O)[O-])nn1CC(=O)Nc1cccc2nonc12	-3.4	.	i	1.1	.
COc1ccc(NC(=S)Nc2cccc([N+](=O)[O-])c2)cc1	87.4*	79.5	i	0.436	83.5
O=C1CN2NC(=S)N(c3ccccc3)C2=CN1c1ccc(Cl)cc1	2.0	.	i	0.141	.

Screens as filed in PubChem BioAssay.
